Screening data deposited in PubChem BioAssay by Broad Institute.
Most compounds without a hit are left out; they make up all but 1.5% or so of the library.
Cneo AK release: Cryptococcus neoformans lysis via adenylate kinase release; hit rate 0.2% among 360,000; lysis activity, % at 15 µM; C. neoformans lysis, adenylate kinase release luminescence, 4 h; normalised: neutral wells 0, clomiphene wells 100;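 active = mean lysis activity across replicates of at least 80%, whatever share of replicates individually reach that level; inactive = mean lysis activity below 80%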
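Schedule: static 4 h at 37 °C with compound, 1 h detection; system: C. neoformans cells; benchmarks: Clomiphene as positive control; buffer or medium: fresh YPD medium; measure: luminescence rise reflecting yeast cell lysis; measured by: luminescent adenylate kinase detection reagent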
C2C12 statin: suppressors of simvastatin-induced myotoxicity in C2C12 myotubes; ATP luminescence, 48 h; scaled: DMSO 0, geranylgeraniol control 100; rescue of ATP level, % at 7.49 µM; hit rate 0.78% among 330,000; AID 602340;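 active = mean ATP rescue above about 67%, or every replicate alone reaching that limit, limit read from the data, passing the limit was not always enough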;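 also: myotubes were challenged with 10 µM simvastatin during compound exposure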
SUMO Mot1 rescue: blocks SUMOylation pathway, rescuing yeast Mot1-301 growth; growth rescue, % at 18.8 µM; hit rate 1% among 320,000; S. cerevisiae Mot1-301 growth rescue, ATP luminescence, 38.5C; percent above DMSO median, 100 means doubled;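 active = every valid replicate shows activation above 250% relative to neutral control wells; inactive = the rest, any valid replicate at or below 250%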;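 also: OY570 slx delta 5 strain wells were the positive control but not used for scaling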
Active calls of the source: *.

Screening C[C@H]1CN([C@@H](C)CO)S(=O)(=O)c2ccc(C#CC3CC3)cc2O[C@@H]1CN(C)C(=O)c1cccnc1 returned Cneo AK release 1.4 and C2C12 statin -8.5.
C[C@H]1CCCCO[C@H](CN(C)CC2CCCCC2)[C@@H](C)CN([C@@H](C)CO)C(=O)c2cc(NS(=O)(=O)c3cccs3)ccc2O1 was read as Cneo AK release 1.4.
Screening CC(C)[C@H](NC(=O)NCCc1ccccc1)C(=O)O returned Cneo AK release -1.6 and C2C12 statin 92.0*.
For CO[C@@H]1CN(C)C(=O)c2ccc(NC(=O)Cc3ccccc3)cc2OC[C@@H](C)N(CC2CC2)C[C@@H]1C the results were Cneo AK release 11.2 and C2C12 statin -29.8.
CCOC(=O)CCCCC(=O)c1[nH]c(=O)[nH]c1CSc1nc2ccccc2[nH]1 was read as Cneo AK release 1.5, C2C12 statin 95.5* and SUMO Mot1 rescue -4.6.
CCC(C)NC(=O)c1cn(CC)c2cc(N3CCN(C)CC3)c(F)cc2c1=O (centres undefined) was read as Cneo AK release -0.1 and SUMO Mot1 rescue 1.3.
N#C[C@@H]1[C@H](c2ccc(C3=CCCCC3)cc2)[C@H](CO)N1S(=O)(=O)c1cccc(F)c1 was read as Cneo AK release 4.7 and C2C12 statin 2.5.
For CCCNC(=O)N(C)C[C@H]1Oc2ncc(C#CC3CC3)cc2C(=O)N([C@@H](C)CO)C[C@@H]1C the results were Cneo AK release -5.9 and C2C12 statin 44.2.
For COCC(=O)Nc1ccc2c(c1)[C@H]1C[C@@H](CC(=O)NCc3cccc(F)c3)O[C@H](CO)[C@H]1O2 the results were Cneo AK release -4.8 and C2C12 statin 0.5.
For Fc1ccc(CSc2nnc(-c3ccncc3)o2)cc1 the results were Cneo AK release 3.6, C2C12 statin 8.8 and SUMO Mot1 rescue -10.3.
For CN1C(=O)c2cc(NC(=O)c3cccs3)ccc2OC[C@@H]2O[C@H](CC(=O)N3CCCCC3)CC[C@@H]21 the results were Cneo AK release -2.7 and C2C12 statin -12.9.
COC(=O)c1sc2ccccc2c1NC(=O)c1ccc(S(=O)(=O)N2CCC(C)CC2)cc1 was read as Cneo AK release -0.5 and SUMO Mot1 rescue -4.5.
Screening COc1ccc(CNC(=O)C2CCCN(S(=O)(=O)c3ccc4c(c3)CCCN4C(C)=O)C2)cc1 (centres undefined) returned Cneo AK release 5.5, C2C12 statin 119.6* and SUMO Mot1 rescue -11.8.
Screening O=C(C[C@H]1CC[C@H]2[C@@H](COC[C@@H](O)CN2S(=O)(=O)c2cccc(Cl)c2)O1)NC1CCC1 returned Cneo AK release -2.2 and C2C12 statin 0.2.
`C[C@@H]1CN([C@@H](C)CO)C(=O)c2cc(NC(=O)Nc3ccccc3)ccc2O[C@@H](C)CCCCO[C@@H]1CN(C)C(=O)Cc1ccccc1` gave Cneo AK release -1.0.
`O=C(CN1C(=O)CCC1=O)NCC12CC3CC(CC(C3)C1)C2` gave Cneo AK release -0.3, C2C12 statin 95.9* and SUMO Mot1 rescue -20.5.
`O=C(C[C@@H]1C=C[C@H](NC(=O)Nc2ccc3c(c2)OCO3)[C@@H](CO)O1)NCc1ccc(F)cc1` gave Cneo AK release 7.8 and C2C12 statin 0.7.
For Fc1ccc(-c2cc(C(F)(F)C(F)F)[nH]n2)cc1 the results were Cneo AK release -0.4 and SUMO Mot1 rescue 11.2.
`CCC(=O)N1[C@@H]2Cn3c(ccc(-c4ccc(F)cc4)c3=O)[C@H]1[C@@H](C(=O)N(C)C)[C@@H]2CO` gave Cneo AK release -0.9 and C2C12 statin -14.8.
`CCN(CC)c1ccc(C=C2C(=O)OC(C)(C(C)(C)C)OC2=O)cc1` (centres undefined) gave Cneo AK release 15.4, C2C12 statin 5.7 and SUMO Mot1 rescue 0.1.
For C[C@@H]1CN([C@@H](C)CO)C(=O)Cc2cc(NC(=O)C3CCCCC3)ccc2O[C@H]1CN(C)Cc1ccc(Oc2ccccc2)cc1 the results were Cneo AK release -0.4 and C2C12 statin 88.3*.
`Cc1cc(C)cc(NC(=S)N(Cc2cccc(Br)c2)CC2CCC(C(=O)O)CC2)c1` (centres undefined) gave Cneo AK release 1.4 and C2C12 statin 4.6.
For CCCSc1nnc(CN2CCOCC2)n1C the results were Cneo AK release -0.4 and C2C12 statin 111.3*.
COc1ccc(C#Cc2ccc3c(c2)[C@]2(C(=O)N3)[C@H](c3ccc(OCCO)cc3)N3[C@H](c4ccccc4)[C@H](c4ccccc4)OC(=O)[C@H]3[C@@H]2C(=O)NC[C@H](O)c2ccccc2)cc1 was read as Cneo AK release 55.5.
`O=C(C[C@@H]1C=C[C@H](NC(=O)C2CC2)[C@@H](CO)O1)NCc1ccncc1` gave Cneo AK release -2.4 and C2C12 statin -5.8.
Screening COC(=O)[C@@H]1C[C@H]2CC[C@H](O)C[C@H]2N1Cc1ccccc1OS(=O)(=O)c1ccc(C)cc1 returned Cneo AK release -1.5, C2C12 statin -3.8 and SUMO Mot1 rescue -3.0.
Screening COc1ccc(C(=O)N2CCc3cc(OC)c(OC)cc3C2)cc1OC returned Cneo AK release 1.6, C2C12 statin 122.2* and SUMO Mot1 rescue -25.0.
CCN(CC)C(=O)Cn1c(=O)oc2ccccc21 was read as SUMO Mot1 rescue 389.1*.
Screening C[C@H]1CN([C@@H](C)CO)C(=O)c2c(c3ccccc3n2C)-c2ccccc2CO[C@H]1CN(C)S(=O)(=O)c1ccc(F)cc1 returned Cneo AK release -1.0 and C2C12 statin -8.9.
`CCn1c(-c2ccc(-c3ccccc3)cc2)c[nH]c1=S` gave Cneo AK release 4.5, C2C12 statin 124.9* and SUMO Mot1 rescue 14.0.
`CC(C)C(=O)Nc1ccc2c(c1)C(=O)N(C)[C@@H]1CC[C@H](CC(=O)NC3CCCC3)O[C@@H]1CO2` gave C2C12 statin -21.1.
C[C@H]1CN([C@@H](C)CO)C(=O)c2cc(NC(=O)Cc3ccccc3)ccc2O[C@H]1CN(C)S(=O)(=O)c1ccc(Cl)cc1 was read as Cneo AK release -8.2 and C2C12 statin -19.4.
`C[C@H](CO)N1C[C@H](C)[C@@H](CN(C)C(=O)Nc2cccc3ccccc23)Oc2ccc(NC(=O)Cc3ccccc3)cc2CC1=O` gave Cneo AK release -24.7 and C2C12 statin -4.3.
Screening COc1cccc(C2c3[nH]c4ccccc4c3C[C@H]3C(=O)N(c4ccccc4C(=O)N4CCC(C(=O)O)CC4)C(=O)N23)c1 (some centres undefined) returned Cneo AK release -2.5, C2C12 statin 8.4 and SUMO Mot1 rescue -24.3.
C[C@H](CO)N1C[C@H](C)[C@H](CN(C)Cc2ccccc2)Oc2cc(-c3ccccc3)ccc2S1(=O)=O was read as C2C12 statin -31.2.
`O=c1[nH]c(SCc2ccccc2Cl)nc2c1CCCC2` gave Cneo AK release 2.6, C2C12 statin -14.4 and SUMO Mot1 rescue -0.8.
For CN1C(=O)c2cc(NC(=O)c3ccc(F)c(F)c3)ccc2OC[C@@H]2O[C@H](CC(=O)O)CC[C@@H]21 the results were Cneo AK release 0.6 and C2C12 statin -2.6.
`CC(O)CC(C(=O)NNc1ccccc1)C(=O)NNc1ccccc1` (centres undefined) gave C2C12 statin -0.2 and SUMO Mot1 rescue 606.5*.
Oc1ccc(C=NNc2nc3ccccc3s2)c(O)c1 was read as Cneo AK release -15.3 and C2C12 statin 117.4*.
